Laboratory results published in ChEMBL document CHEMBL4002602, “Design, Synthesis of Novel, Potent, Selective, Orally Bioavailable Adenosine A2A Receptor Antagonists and Their Biological Evaluation” (J Med Chem, 2017).
Active and inactive are the calls of the source. The rule behind the calls is not given here.

Assays:
Adenosine receptor A1 = molecular target: T1, Adenosine receptor A1 (Homo sapiens, UniProt P30542); experiment: Antagonist activity at human adenosine A1 receptor expressed in HEK293 cell membranes assessed as decrease in CPA/forskolin-induced cAMP level pretreated for 15 mins followed by agonist addition for 15 mins and subsequent forskolin stimulation measured after 30 mins; assay type: functional, cell-based
T1 sequence (P30542 whole entry): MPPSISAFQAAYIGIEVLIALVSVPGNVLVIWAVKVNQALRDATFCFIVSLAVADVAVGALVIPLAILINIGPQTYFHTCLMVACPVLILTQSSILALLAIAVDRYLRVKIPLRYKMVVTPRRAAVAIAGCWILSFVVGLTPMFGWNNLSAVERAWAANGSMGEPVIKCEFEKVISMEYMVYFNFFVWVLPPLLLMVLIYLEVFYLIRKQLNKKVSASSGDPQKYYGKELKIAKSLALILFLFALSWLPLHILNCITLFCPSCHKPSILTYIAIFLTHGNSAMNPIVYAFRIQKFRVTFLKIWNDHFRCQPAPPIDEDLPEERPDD
Summary of the method: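 HTRF cAMP assay in overnight-seeded HEK cells expressing human A1, A2A or A2B, pretreated with ADA 1 U/ml for 90 min at 37 °C. Cells were given compound at increasing concentrations for 15 min, then agonist at room temperature in incomplete DMEM with ADA: CPA 1 nM, 15 min (A1); CGS-21680 10 nM, 30 min (A2A); NECA 70 nM, 15 min (A2B). Rolipram 20 μM for A1 and A2A; forskolin 30 min for A1 only. 12 concentrations, triplicates; IC50/Ki by curve fitting.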

[1] = molecular target: Voltage-gated inwardly rectifying potassium channel KCNH2 (Homo sapiens, UniProt Q12809); experiment: Inhibition of [3H]-astemizole binding to human ERG at 10 uM after 2 hrs by liquid scintillation counting method relative to control; conditions: 2 h, 10 µM
[2] = AUC (0 to t) in Wistar rat plasma at 10 mg/kg administered through oral gavage by LC/MS/MS analysis; assay type: ADME, organism-based
[3] = AUC (0 to t) in Wistar rat brain at 10 mg/kg administered through oral gavage by LC/MS/MS analysis; assay type: ADME, organism-based
Summary of the method: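 Male Wistar rats (230 ± 15 g), fasted overnight, given an oral suspension (1% Tween 80, 0.5% NaCMC; 1 mg/mL, 10 mL/kg). Blood and brain were collected discretely at 0.5, 2, 4 and 8 h. Brain was washed in PBS pH 7.4, weighed and homogenized, then acetonitrile-precipitated with internal standard. LC/MS/MS against standards in blank brain homogenate; n=4.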

Rattus norvegicus = experiment: Neuroprotective activity in 6-OHDA-lesioned Wistar rat model of parkinson disease assessed as increase in L-DOPA induced contralateral rotations at 100 mg/kg, po pretreated for 30 mins followed by benserazide addition and subsequent L-DOPA stimulation for 30 mins measured up to 2 hrs; assay type: functional, organism-based
Summary of the method: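 Male Wistar rats (295–305 g) anesthetized with ketamine/xylazine and given desipramine 10 mg/kg i.p. 30 min before 6-OHDA lesioning. At two weeks, rats were screened with apomorphine 0.05 mg/kg i.p. and kept only if they made ≥100 rotations in 1 h. Compound (30 or 100 mg/kg p.o., in 1% Tween 80/0.5% MC) was given 30 min before benserazide. L-DOPA 4 mg/kg i.p. followed 30 min later. Contralateral rotations counted over 2 h; one-way ANOVA with Dunnett's test.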

Chain of Voltage-gated inwardly rectifying potassium channel KCNH2 (Q12809 whole entry): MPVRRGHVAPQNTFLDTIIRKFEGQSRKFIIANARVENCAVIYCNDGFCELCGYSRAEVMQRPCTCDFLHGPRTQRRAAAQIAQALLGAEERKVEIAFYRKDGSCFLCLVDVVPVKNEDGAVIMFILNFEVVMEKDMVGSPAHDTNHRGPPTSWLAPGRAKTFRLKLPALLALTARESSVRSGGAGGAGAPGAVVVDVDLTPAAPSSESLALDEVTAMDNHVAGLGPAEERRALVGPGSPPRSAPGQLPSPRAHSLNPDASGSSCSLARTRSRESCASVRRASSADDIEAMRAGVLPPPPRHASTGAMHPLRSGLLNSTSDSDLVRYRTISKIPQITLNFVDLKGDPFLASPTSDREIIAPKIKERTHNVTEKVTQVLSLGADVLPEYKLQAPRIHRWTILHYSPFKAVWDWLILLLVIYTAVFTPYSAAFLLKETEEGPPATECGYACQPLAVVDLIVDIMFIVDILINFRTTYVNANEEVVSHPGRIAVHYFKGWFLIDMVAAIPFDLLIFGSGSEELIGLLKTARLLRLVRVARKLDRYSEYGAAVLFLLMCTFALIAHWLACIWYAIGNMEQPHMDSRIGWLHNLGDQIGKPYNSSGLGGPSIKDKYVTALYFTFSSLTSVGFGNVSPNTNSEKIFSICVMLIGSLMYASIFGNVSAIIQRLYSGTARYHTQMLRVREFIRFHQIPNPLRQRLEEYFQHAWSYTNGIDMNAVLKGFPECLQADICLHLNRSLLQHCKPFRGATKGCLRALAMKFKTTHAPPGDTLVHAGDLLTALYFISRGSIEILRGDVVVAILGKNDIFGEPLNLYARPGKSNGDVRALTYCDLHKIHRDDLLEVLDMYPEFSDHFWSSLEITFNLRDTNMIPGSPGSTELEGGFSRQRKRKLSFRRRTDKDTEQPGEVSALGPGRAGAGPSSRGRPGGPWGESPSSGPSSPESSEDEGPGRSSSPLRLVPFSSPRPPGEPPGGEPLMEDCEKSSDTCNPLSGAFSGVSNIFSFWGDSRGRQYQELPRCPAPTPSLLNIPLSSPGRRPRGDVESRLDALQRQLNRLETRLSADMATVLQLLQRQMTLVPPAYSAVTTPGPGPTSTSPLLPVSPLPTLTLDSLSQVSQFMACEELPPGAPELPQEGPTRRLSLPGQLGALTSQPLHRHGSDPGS

SMILES: COc1ccc(N2CCOCC2)c2sc(NC(=O)C(C)(C)Oc3ccc(F)cc3)nc12
- Ki (Adenosine receptor A1): 2 µM

SMILES: COc1ccc(N2CCOCC2)c2sc(NC(=O)C3(C)CCC(C)(O)CC3)nc12 (stereo not given)
- inhibition (INH) [1]: Not Active

SMILES: CCN(CC)C1CCC(C)(C(=O)Nc2nc3c(OC)ccc(N4CCOCC4)c3s2)CC1 (stereo not given)
- AUC(0-t) [2]: 4.7 µM·h
- AUC(0-t) [3]: 1.1 µM·h
- Activity (Rattus norvegicus): Active
